Experimental data collected from several papers.
Lines come from different studies, so protocols differ. pIC50, pKd, pKi: −log10 of the molar value.
ERG11: Lanosterol 14-alpha demethylase (ERG11, Candida albicans, UniProt P10613)
Integrin alpha-V/beta-6: Integrin alpha-V/beta-6 (Homo sapiens, UniProt P06756+P18564)
HTR7: 5-hydroxytryptamine receptor 7 (HTR7, Homo sapiens, UniProt P34969)
ST14: Suppressor of tumorigenicity 14 protein (ST14, Homo sapiens, UniProt Q9Y5Y6)

Structure (SMILES) | target | effect on | mode | technique | measurement | result
O=S(=O)(c1ccc(OCC(O)CN2CCCC2)c(Cl)c1)c1ccc(OCC(O)CN2CCCC2)c(Cl)c1 (centres unmarked) | ERG11 | enzyme activity | inhibitor | mass spectrometry | pIC50 | < 4.30
C[C@@H](O)[C@H](NC(=O)C(C)(C)NC(=O)[C@@H](N)CS)C(=O)N[C@@H](CCCNC(=N)N)C(=O)NCC(=O)N[C@@H](CC(=O)O)C(=O)N[C@@H](Cc1cccnc1)C(=O)N1CC(F)(F)C[C@H]1C(N)=O | Integrin alpha-V/beta-6 | binding | – | BLI | pKd | 4.26
CCN1CCN(Cc2ccc(Nc3ncc(F)c(-c4cc(F)c5nc6n(c5c4)[C@H](C)CCC6)n3)nc2)CC1 | Multidrug and toxin extrusion protein 1 (SLC47A1, Homo sapiens, UniProt Q96FL8) | enzyme activity | inhibitor | – | pIC50 | 7.67
CC(C)(NC(=O)[C@@H](N)CS)C(=O)N[C@@H](CO)C(=O)N[C@@H](CCCNC(=N)N)C(=O)NCC(=O)N[C@@H](CC(=O)O)C(=O)N[C@@H](Cc1c(F)c(F)c(F)c(F)c1F)C(=O)N1CCC(F)(F)C[C@H]1C(N)=O | Integrin alpha-V/beta-6 | binding | – | BLI | pKd | 4.15
Cc1cc(O)c2c(=O)c3c(O)cc(O)c4c5c(O)cc(O)c6c(=O)c7c(O)cc(C)c8c1c2c(c34)c(c78)c65 | Calreticulin (CALR, Homo sapiens, UniProt P27797) | binding | – | MST | pKd | 5.43
CCCCC1CNC2CCc3ccc(OC)cc3C12 (racemic) | HTR7 | ligand displacement | – | radioligand | pKi | 6.23
COc1cc2c(cc1OC)CN(CCc1ccc(NC(=O)c3cccc4c(=O)c5cccc(OC)c5[nH]c34)cc1)CC2 | HTR7 | cell-free assay | – | – | pKi | 6.63
COCCC(=O)N[C@@H](CCC(N)=O)C(=O)N[C@@H](Cc1ccccc1)C(=O)N[C@@H](CCCNC(=N)N)C(=O)c1nc2ccccc2s1 | ST14 | cell-free assay | – | – | pKi | 9.03
CC1=CC(=O)[C@@H](O)[C@]2(C)[C@H]3[C@@H](O)[C@H](O)[C@@]4(C)OC[C@@]35[C@@H](C[C@@H]12)OC(=O)[C@H](O)[C@]54O | Serine/threonine-protein kinase pim-1 (PIM1, Homo sapiens, UniProt P11309) | binding | – | SPR | pKd | 5.18
CS(=O)(=O)N[C@@H](CCC(N)=O)C(=O)N[C@@H](Cc1ccccc1)C(=O)N[C@@H](CCCNC(=N)N)C(=O)c1nccs1 | ST14 | cell-free assay | – | – | pKi | 7.77
OC(COc1ccc(-c2nnco2)cc1)CN1CCN(CC(O)COc2ccc(-c3nnco3)cc2)CC1 (centres unmarked) | ERG11 | enzyme activity | inhibitor | mass spectrometry | pIC50 | < 4.30
